Consider 14 compounds from ChEMBL document CHEMBL4823264, “Efficient Dimerization Disruption of Leishmania infantum Trypanothione Reductase by Triazole-phenyl-thiazoles” (J Med Chem, 2021).

Calls of active or inactive are those of the source. The calls are words filed in the database; no cut-off is given here. Bounds are passed on as bounds.

Broadly, the inhibition is the change of the read-out against control, counted positive when it falls.

The nature of series [1]: Drug uptake in Leishmania infantum promastigotes at 25 uM after 1 hr by fluorescence microscopy analysis. Particulars: in vivo. It is filed as ADME. Put shortly:
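Log-phase promastigotes exposed to 25 μM compound for 1 h at 26 °C, fixed in […], mounted on polylysine slides and imaged by fluorescence microscopy for blue compound fluorescence.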

In series [2] the target is T1, Glutathione reductase, mitochondrial (Homo sapiens) (UniProt P00390).
T1 sequence (whole entry): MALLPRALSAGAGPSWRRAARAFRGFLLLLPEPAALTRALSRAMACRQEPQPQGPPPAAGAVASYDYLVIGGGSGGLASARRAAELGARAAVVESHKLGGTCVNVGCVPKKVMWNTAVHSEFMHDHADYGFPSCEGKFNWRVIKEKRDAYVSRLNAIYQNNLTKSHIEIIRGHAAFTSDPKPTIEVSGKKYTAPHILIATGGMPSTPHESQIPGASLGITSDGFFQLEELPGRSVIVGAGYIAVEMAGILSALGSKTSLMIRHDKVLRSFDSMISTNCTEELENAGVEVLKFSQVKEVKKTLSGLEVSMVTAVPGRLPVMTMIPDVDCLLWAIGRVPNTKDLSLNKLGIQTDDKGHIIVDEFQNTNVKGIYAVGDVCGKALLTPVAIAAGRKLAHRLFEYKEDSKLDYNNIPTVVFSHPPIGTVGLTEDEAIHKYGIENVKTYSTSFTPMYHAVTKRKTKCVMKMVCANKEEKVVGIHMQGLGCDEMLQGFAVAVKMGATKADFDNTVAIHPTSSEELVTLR
Kind of series: Inhibition of recombinant human GR oxidoreductase activity by DTNB-reagent based spectrophotometric method. The gist of the method:
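Recombinant hGR (7 nM) assayed at 37 °C in 40 mM HEPES pH 7.5 with 1 mM EDTA, 60 μM NADP+, 150 μM DTNB, 50 μM GSSG, 300 μM NADPH and 1.75% DMSO. TNB formation followed at 412 nm; at least three independent experiments, nonlinear regression.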

Series [3] can be described thus: Selectivity index, ratio of EC50 for human HepG2 cells to EC50 for axenic amastigote stage of Leishmania infantum MCAN/ES/89/IPZ229/1/89 infected in human HepG2 cells. The class given is toxicity, cell-based. Particulars: read-out: Ratio EC50.
The nature of series [4]: Selectivity index, ratio of EC50 for human HepG2 cells to EC50 for promastigote stage of Leishmania infantum MCAN/ES/89/IPZ229/1/89 infected in human HepG2 cells. The class given is toxicity, cell-based. Particulars: read-out: Ratio EC50.
The subject of another series is THP-1. Kind of series: Cytotoxicity against human THP-1 cells at 75 uM by LDH assay. The class given is cell-based. Particulars: thp-1, 75 µM. Put shortly:
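PMA-differentiated (100 ng/mL, 24 h) THP-1 macrophages infected with GFP-expressing amastigotes were exposed to compound, and viability was measured by LDH activity. The maximum concentration assayed was 75 μM. Three independent experiments.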

The target of series [5] is Trypanothione reductase (Leishmania infantum) (UniProt A4HSF7). Kind of series: Inhibition of recombinant His-FLAG-tagged Leishmania infantum TryR dimerization expressed in Escherichia coli […] assessed as reduction in TryR dimer at 20 uM using TS2 as substrate after 16 hrs by ELISA relative to control. Put shortly: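 HIS-FLAG-tagged LiTryR at 400 nM incubated 16 h at 37 °C in 300 mM NaCl, 50 mM Tris pH 8.0 with 3.12–75 μM compound, then centrifuged. Supernatant captured on anti-FLAG plates and detected with anti-HIS-HRP and OPD at 490 nm.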
Chain of Trypanothione reductase (Leishmania infantum) (A4HSF7 as listed by the source): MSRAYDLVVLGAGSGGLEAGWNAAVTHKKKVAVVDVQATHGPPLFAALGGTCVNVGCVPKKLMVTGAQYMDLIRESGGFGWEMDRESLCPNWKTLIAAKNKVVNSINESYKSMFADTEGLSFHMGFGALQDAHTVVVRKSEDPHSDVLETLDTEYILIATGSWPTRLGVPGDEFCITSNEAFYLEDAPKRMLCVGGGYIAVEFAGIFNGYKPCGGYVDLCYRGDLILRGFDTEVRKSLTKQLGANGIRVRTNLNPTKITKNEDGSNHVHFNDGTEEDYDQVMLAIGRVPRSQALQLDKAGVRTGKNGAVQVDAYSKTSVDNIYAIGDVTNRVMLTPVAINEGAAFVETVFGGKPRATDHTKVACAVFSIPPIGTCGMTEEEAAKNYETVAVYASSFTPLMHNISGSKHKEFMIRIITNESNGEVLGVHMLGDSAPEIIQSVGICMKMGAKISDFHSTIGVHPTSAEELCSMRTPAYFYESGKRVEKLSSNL

As to `NCCCCc1cn(-c2ccc(-c3nc(CCc4ccccc4)cs3)c(OCCN3CCNC3=O)c2)nn1.O=C(O)C(F)(F)F`, the Drug uptake result in series [1] was “Active”. For the same compound, in series [2], the inhibition entry is “inactive”.

With `NCCCCc1cn(-c2ccc(-c3nc(-c4ccc(Oc5ccccc5)cc4)c(-c4ccccc4)s3)c(OCCN3CCNC3=O)c2)nn1`, the selectivity ratio in series [3] is at least 3.3.

`NCCCCc1cn(-c2ccc(-c3nc(CCc4ccc5ccccc5c4)cs3)c(OCCN3CCNC3=O)c2)nn1`: the inhibition entry in series [2] is “inactive”.

With `NCCCCc1cn(-c2ccc(-c3nc(-c4ccccc4)cs3)c(OCCN3CCNC3=O)c2)nn1`, the inhibition entry in series [2] is “inactive”.

Turning to `COc1cc(-n2cc(CCCCN)nn2)ccc1-c1nc(CCc2ccccc2)cs1`, the selectivity ratio in series [4] came to 1.8.

As for `NCCCCc1cn(-c2ccc(-c3nc(CCc4ccc(-c5ccccc5)cc4)c(-c4ccccc4)s3)c(OCCN3CCNC3=O)c2)nn1`, the selectivity ratio in series [3] was found to be 1.3.

For `NCCCCc1cn(-c2ccc(-c3nc(CCc4ccc(Oc5ccccc5)cc4)c(-c4ccccc4)s3)c(OCCN3CCNC3=O)c2)nn1`, the selectivity ratio in series [3] was under 1.

In the case of `COc1cc(-n2cc(CCCCN)nn2)ccc1-c1nc(CCc2ccc(-c3ccccc3)cc2)cs1`, the selectivity ratio in series [3] was determined as 1.9.

`NCCCc1cn(-c2ccc(-c3nc(CCc4ccc(-c5ccccc5)cc4)cs3)c(OCCN3CCNC3=O)c2)nn1.O=C(O)C(F)(F)F` returned an Activity in the series on THP-1 of 100%.

Take `NCCCCc1cn(-c2ccc(-c3nc(-c4ccc(-c5ccccc5)cc4)c(-c4ccccc4)s3)c(OCCN3CCNC3=O)c2)nn1`: in series [3], the selectivity ratio was 1.8.

Turning to `NCCCCc1cn(-c2ccc(-c3nc(CCc4ccc(-c5ccccc5)cc4)cs3)c(OCCN3CCNC3=O)c2)nn1.O=C(O)C(F)(F)F`, the inhibition entry in series [2] was “inactive”. In the series with THP-1, the Activity turned out to be 100%.

As to `NCCNCc1nccn1-c1ccc(-c2nc(CCc3ccc4ccccc4c3)cs2)c(OCCN2CCNC2=O)c1`, the inhibition in series [5] came to 26%. Further, the selectivity ratio in series [4] and in series [3] was 2.1 in each case.

In the case of `NCCNCc1nccn1-c1ccc(-c2nc(CCc3ccc(-c4ccccc4)cc3)cs2)c(OCCN2CCNC2=O)c1`, in series [5], the inhibition was determined as 32%.

Regarding `NCCCCc1cn(-c2ccc(-c3nc(-c4ccccc4)c(-c4ccccc4)s3)c(OCCN3CCNC3=O)c2)nn1`, in series [2], the inhibition result is “inactive”.
